Reference: ChEMBL document CHEMBL1128473, “[(Biaryloxy)alkyl]isoxazoles: picornavirus inhibitors” (J Med Chem, 1995)
≈ marks a conversion by molar mass, not a printed value.

Columns and labels:
[1] = Metabolic stability expressed as half life values was monitored in vitro liver microsomal assay.; format: ADME, Microsome; settings: liver microsomes
[2] = test system: Human rhinovirus sp.; experiment: Concentration inhibiting 50% of the serotypes tested to 50% of the viral concentration of untreated controls following 72 hr of exposure; format: functional
How it was run: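 Tissue culture infectious dose (TCID50) assay against a panel of 10 human rhinovirus serotypes. For each serotype, the viral concentration was compared with untreated controls after 72 h of compound exposure. MIC50 is the compound concentration at which half of the serotypes tested are reduced to 50% of the untreated-control viral concentration.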

[3] = test system: Human rhinovirus sp.; experiment: Minimum inhibitory concentration on HRV serotype 19; format: functional
[4] = test system: Human rhinovirus sp.; experiment: Minimum inhibitory concentration on HRV serotype 39; format: functional
[5] = test system: Human rhinovirus sp.; experiment: Minimum inhibitory concentration on HRV serotype 32; format: functional
[6] = test system: Human rhinovirus sp.; experiment: Minimum inhibitory concentration on HRV serotype 89; format: functional
How it was run: (§1)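 Tested in a tissue culture infectious dose (TCID50) assay with 72 h compound exposure. Activity is read as the concentration that holds virus to 50% of the titer of untreated controls.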

[7] = test system: Human rhinovirus sp.; experiment: Minimum inhibitory concentration on HRV serotype 63; format: functional
[8] = test system: Human rhinovirus sp.; experiment: Minimum inhibitory concentration on HRV serotype 92; format: functional; how it was run: as §1
[9] = test system: Human rhinovirus sp.; experiment: Minimum inhibitory concentration on HRV serotype 22; format: functional
[10] = test system: Human rhinovirus sp.; experiment: Minimum inhibitory concentration on HRV serotype 1B; format: functional
[11] = test system: Human rhinovirus sp.; experiment: Minimum inhibitory concentration on HRV serotype 51; format: functional
[12] = test system: Human rhinovirus sp.; experiment: Minimum inhibitory concentration on HRV serotype 78; format: functional; how it was run: as §1
[13] = test system: Human rhinovirus sp.; experiment: Minimum inhibitory concentration on HRV serotype 84; format: functional; how it was run: as §1
[14] = test system: Human rhinovirus sp.; experiment: Minimum inhibitory concentration on HRV serotype 16; format: functional
[15] = test system: Human rhinovirus sp.; experiment: Minimum inhibitory concentration on HRV serotype 64; format: functional
[16] = test system: Human rhinovirus sp.; experiment: Minimum inhibitory concentration on HRV serotype 96; format: functional; how it was run: as §1
[17] = test system: Human rhinovirus sp.; experiment: Minimum inhibitory concentration on HRV serotype 81; format: functional; how it was run: as §1
[18] = test system: Human rhinovirus sp.; experiment: Minimum inhibitory concentration on HRV serotype 24; format: functional
[19] = test system: Human rhinovirus sp.; experiment: Minimum inhibitory concentration on HRV serotype 15; format: functional
[20] = test system: Human rhinovirus sp.; experiment: Minimum inhibitory concentration on HRV serotype 34; format: functional
[21] = test system: Human rhinovirus sp.; experiment: Minimum inhibitory concentration on HRV serotype 49; format: functional
[22] = test system: Human rhinovirus sp.; experiment: Minimum inhibitory concentration on HRV serotype 9; format: functional; how it was run: as §1
[23] = test system: Human rhinovirus sp.; experiment: Minimum inhibitory concentration on HRV serotype 33; format: functional
[24] = test system: Human rhinovirus sp.; experiment: Minimum inhibitory concentration on HRV serotype 66; format: functional
[25] = test system: Human rhinovirus sp.; experiment: Minimum inhibitory concentration on HRV serotype 30; format: functional
[26] = test system: Human rhinovirus sp.; experiment: Minimum inhibitory concentration on HRV serotype 79; format: functional; how it was run: as §1
[27] = test system: Human rhinovirus sp.; experiment: Minimum inhibitory concentration on HRV serotype 36; format: functional
[28] = test system: Human rhinovirus sp.; experiment: Minimum inhibitory concentration on HRV serotype 43; format: functional
[29] = test system: Human rhinovirus sp.; experiment: Minimum inhibitory concentration on HRV serotype 47; format: functional
[30] = test system: Human rhinovirus sp.; experiment: Minimum inhibitory concentration on HRV serotype 29; format: functional
[31] = test system: Human rhinovirus sp.; experiment: Minimum inhibitory concentration on HRV serotype 82; format: functional; how it was run: as §1
[32] = test system: Human rhinovirus sp.; experiment: Minimum inhibitory concentration on HRV serotype 11; format: functional
[33] = test system: Human rhinovirus sp.; experiment: Minimum inhibitory concentration on HRV serotype 28; format: functional
[34] = test system: Human rhinovirus sp.; experiment: Minimum inhibitory concentration on HRV serotype 38; format: functional
[35] = test system: Human rhinovirus sp.; experiment: Minimum inhibitory concentration on HRV serotype 7; format: functional
[36] = test system: Human rhinovirus sp.; experiment: Minimum inhibitory concentration on HRV serotype 85; format: functional; how it was run: as §1
[37] = test system: Human rhinovirus sp.; experiment: Minimum inhibitory concentration on HRV serotype 73; format: functional
[38] = test system: Human rhinovirus sp.; experiment: Minimum inhibitory concentration on HRV serotype 58; format: functional
[39] = test system: Human rhinovirus sp.; experiment: Minimum inhibitory concentration on HRV serotype 62; format: functional
[40] = test system: Human rhinovirus sp.; experiment: Minimum inhibitory concentration on HRV serotype 35; format: functional
[41] = test system: Human rhinovirus sp.; experiment: Minimum inhibitory concentration on HRV serotype 56; format: functional
[42] = test system: Human rhinovirus sp.; experiment: Minimum inhibitory concentration on HRV serotype 1A; format: functional
[43] = test system: Human rhinovirus sp.; experiment: Minimum inhibitory concentration on HRV serotype 46; format: functional
[44] = test system: Human rhinovirus sp.; experiment: Minimum inhibitory concentration on HRV serotype T39; format: functional; how it was run: as §1
[45] = test system: Human rhinovirus sp.; experiment: Minimum inhibitory concentration on HRV serotype 53; format: functional
[46] = test system: Human rhinovirus sp.; experiment: Minimum inhibitory concentration on HRV serotype 55; format: functional
[47] = test system: Human rhinovirus sp.; experiment: Minimum inhibitory concentration on HRV serotype 50; format: functional
[48] = test system: Human rhinovirus sp.; experiment: Minimum inhibitory concentration on HRV serotype 76; format: functional; how it was run: as §1
[49] = test system: Human rhinovirus sp.; experiment: Minimum inhibitory concentration on HRV serotype 68; format: functional
[50] = test system: Human rhinovirus sp.; experiment: Minimum inhibitory concentration on HRV serotype 40; format: functional
[51] = test system: Human rhinovirus sp.; experiment: Minimum inhibitory concentration on HRV serotype 75; format: functional
[52] = test system: Human rhinovirus sp.; experiment: Minimum inhibitory concentration on HRV serotype 57; format: functional
[53] = test system: Human rhinovirus sp.; experiment: Minimum inhibitory concentration on HRV serotype 80; format: functional; how it was run: as §1
[54] = test system: Human rhinovirus sp.; experiment: Minimum inhibitory concentration on HRV serotype 100; format: functional
[55] = test system: Human rhinovirus sp.; experiment: Minimum inhibitory concentration on HRV serotype 20; format: functional
[56] = test system: Human rhinovirus sp.; experiment: Minimum inhibitory concentration on HRV serotype 67; format: functional
[57] = test system: Human rhinovirus sp.; experiment: Minimum inhibitory concentration on HRV serotype 25; format: functional
[58] = test system: Human rhinovirus sp.; experiment: Minimum inhibitory concentration on HRV serotype 83; format: functional; how it was run: as §1
[59] = test system: Human rhinovirus sp.; experiment: Minimum inhibitory concentration on HRV serotype 44; format: functional
[60] = test system: Human rhinovirus sp.; experiment: Minimum inhibitory concentration on HRV serotype 21; format: functional
[61] = test system: Human rhinovirus sp.; experiment: Minimum inhibitory concentration on HRV serotype 23; format: functional
[62] = test system: Human rhinovirus sp.; experiment: Minimum inhibitory concentration on HRV serotype 71; format: functional
[63] = test system: Human rhinovirus sp.; experiment: Minimum inhibitory concentration on HRV serotype 61; format: functional
[64] = test system: Human rhinovirus sp.; experiment: Minimum inhibitory concentration on HRV serotype 90; format: functional; how it was run: as §1
[65] = test system: Human rhinovirus sp.; experiment: Minimum inhibitory concentration on HRV serotype 2; format: functional
[66] = test system: Human rhinovirus sp.; experiment: Minimum inhibitory concentration on HRV serotype 88; format: functional; how it was run: as §1

Cc1ccc(-c2cc(C)c(OCCCc3cc(C)no3)c(C)c2)cc1
half-life [1]: > 3.33 h | MIC50 [2]: 0.12 µM (≈ 0.0403 µg/mL)

Cc1cc(CCCOc2c(C)cc(-c3cccc(F)c3)cc2C)on1
MIC50 [2]: 0.32 µM (≈ 0.109 µg/mL)

Cc1cc(CCCCCOc2c(Cl)cc(C3=NCCO3)cc2Cl)on1 [WIN-54954]
MIC [3]: 0.178 mg/L (≈ 0.464 µM) | MIC [4]: 0.347 mg/L (≈ 0.905 µM) | MIC [5]: 0.269 mg/L (≈ 0.702 µM) | MIC [6]: 0.034 mg/L (≈ 0.0887 µM) | MIC [7]: 0.101 mg/L (≈ 0.264 µM) | MIC [8]: 0.002 mg/L (≈ 0.00522 µM) | MIC [9]: 0.027 mg/L (≈ 0.0704 µM) | MIC [10]: 0.105 mg/L (≈ 0.274 µM) | MIC [11]: 0.033 mg/L (≈ 0.0861 µM) | MIC [12]: 0.081 mg/L (≈ 0.211 µM) | MIC [13]: > 3 mg/L | MIC [14]: 0.639 mg/L (≈ 1.67 µM) | MIC [15]: 0.497 mg/L (≈ 1.3 µM) | MIC [16]: 0.091 mg/L (≈ 0.237 µM) | MIC [17]: 0.416 mg/L (≈ 1.09 µM) | MIC [18]: 0.175 mg/L (≈ 0.457 µM) | MIC [19]: 0.49 mg/L (≈ 1.28 µM) | MIC [20]: 0.072 mg/L (≈ 0.188 µM) | MIC [21]: 0.16 mg/L (≈ 0.417 µM) | MIC [22]: 0.187 mg/L (≈ 0.488 µM) | MIC [23]: 0.107 mg/L (≈ 0.279 µM) | MIC [24]: 0.069 mg/L (≈ 0.18 µM) | MIC [25]: 0.156 mg/L (≈ 0.407 µM) | MIC [26]: 0.028 mg/L (≈ 0.0731 µM) | MIC [27]: 0.073 mg/L (≈ 0.19 µM) | MIC [28]: 0.283 mg/L (≈ 0.738 µM) | MIC [29]: 0.015 mg/L (≈ 0.0391 µM) | MIC [30]: 0.295 mg/L (≈ 0.77 µM) | MIC [31]: 0.245 mg/L (≈ 0.639 µM) | MIC [32]: 0.102 mg/L (≈ 0.266 µM) | MIC [33]: 0.116 mg/L (≈ 0.303 µM) | MIC [34]: 0.078 mg/L (≈ 0.204 µM) | MIC [35]: 0.035 mg/L (≈ 0.0913 µM) | MIC [36]: 0.043 mg/L (≈ 0.112 µM) | MIC [37]: 0.242 mg/L (≈ 0.631 µM) | MIC [38]: 0.028 mg/L (≈ 0.0731 µM) | MIC [39]: 0.115 mg/L (≈ 0.3 µM) | MIC [40]: 0.036 mg/L (≈ 0.0939 µM) | MIC [41]: 0.099 mg/L (≈ 0.258 µM) | MIC [42]: 0.419 mg/L (≈ 1.09 µM) | MIC [43]: 0.143 mg/L (≈ 0.373 µM) | MIC [44]: 0.299 mg/L (≈ 0.78 µM) | MIC [45]: 0.355 mg/L (≈ 0.926 µM) | MIC [46]: 0.02 mg/L (≈ 0.0522 µM) | MIC [47]: 0.47 mg/L (≈ 1.23 µM) | MIC [48]: 0.102 mg/L (≈ 0.266 µM) | MIC [49]: 0.032 mg/L (≈ 0.0835 µM) | MIC50 [2]: 0.78 µM (≈ 0.299 µg/mL) | MIC [50]: 0.053 mg/L (≈ 0.138 µM) | MIC [51]: 0.157 mg/L (≈ 0.41 µM) | MIC [52]: 0.156 mg/L (≈ 0.407 µM) | MIC [53]: 0.124 mg/L (≈ 0.324 µM) | MIC [54]: 0.025 mg/L (≈ 0.0652 µM) | MIC [55]: 0.037 mg/L (≈ 0.0965 µM) | MIC [56]: 0.169 mg/L (≈ 0.441 µM) | MIC [57]: 0.072 mg/L (≈ 0.188 µM) | MIC [58]: 0.018 mg/L (≈ 0.047 µM) | MIC [59]: 0.119 mg/L (≈ 0.31 µM) | MIC [60]: 0.031 mg/L (≈ 0.0809 µM) | MIC [61]: 0.451 mg/L (≈ 1.18 µM) | MIC [62]: 0.018 mg/L (≈ 0.047 µM) | MIC [63]: 0.127 mg/L (≈ 0.331 µM) | MIC [64]: 0.191 mg/L (≈ 0.498 µM) | MIC [65]: 0.058 mg/L (≈ 0.151 µM) | MIC [66]: 0.084 mg/L (≈ 0.219 µM)
